Measured values: PubChem BioAssay AID588484 (The Scripps Research Institute Molecular Screening Center, 2011)
The source made the active and inactive calls.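 How the source made its calls: active means IC50 of 1 µM or lower against any of the four tested PAD enzyme isoforms; inactive means the rest, IC50 above 1 µM everywhere.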

Tests used:
Experiment in all cases: PAD1-4 inhibitor IC50 determination, late-stage follow-up, selectivity assay for PAD4 inhibitor project, biochemical, colorimetric, BAEE substrate, recombinant PAD1-4 (AID 588484)
[1] = target: Protein-arginine deiminase type-1 (Homo sapiens) (UniProt Q9ULC6); settings: recombinant PAD1-4, BAEE citrullination, colorimetric absorbance; PAD1
Method in brief: (§1)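 Reagent – 10 mM BAEE substrate · Material – recombinant PAD2, PAD3 or PAD4 enzyme, each assayed separately · Schedule – 15 min pre-incubation (37 °C), 15 min reaction · Technique – colorimetric citrulline measurement by absorbance at 540 nm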

[2] = target: Protein-arginine deiminase type-2 (Homo sapiens) (UniProt Q9Y2J8); settings: recombinant PAD1-4, BAEE citrullination, colorimetric absorbance; PAD2
Method in brief: as §1

[3] = target: Protein-arginine deiminase type-3 (Homo sapiens) (UniProt Q9ULW8); settings: recombinant PAD1-4, BAEE citrullination, colorimetric absorbance; PAD3
Method in brief: as §1

[4] = target: Protein-arginine deiminase type-4 (Homo sapiens) (UniProt Q9UM07); settings: recombinant PAD1-4, BAEE citrullination, colorimetric absorbance; PAD4
Method in brief: as §1

Measured: IC50

Protein-arginine deiminase type-1 (Homo sapiens), sequence (Q9ULC6 whole entry, looked up): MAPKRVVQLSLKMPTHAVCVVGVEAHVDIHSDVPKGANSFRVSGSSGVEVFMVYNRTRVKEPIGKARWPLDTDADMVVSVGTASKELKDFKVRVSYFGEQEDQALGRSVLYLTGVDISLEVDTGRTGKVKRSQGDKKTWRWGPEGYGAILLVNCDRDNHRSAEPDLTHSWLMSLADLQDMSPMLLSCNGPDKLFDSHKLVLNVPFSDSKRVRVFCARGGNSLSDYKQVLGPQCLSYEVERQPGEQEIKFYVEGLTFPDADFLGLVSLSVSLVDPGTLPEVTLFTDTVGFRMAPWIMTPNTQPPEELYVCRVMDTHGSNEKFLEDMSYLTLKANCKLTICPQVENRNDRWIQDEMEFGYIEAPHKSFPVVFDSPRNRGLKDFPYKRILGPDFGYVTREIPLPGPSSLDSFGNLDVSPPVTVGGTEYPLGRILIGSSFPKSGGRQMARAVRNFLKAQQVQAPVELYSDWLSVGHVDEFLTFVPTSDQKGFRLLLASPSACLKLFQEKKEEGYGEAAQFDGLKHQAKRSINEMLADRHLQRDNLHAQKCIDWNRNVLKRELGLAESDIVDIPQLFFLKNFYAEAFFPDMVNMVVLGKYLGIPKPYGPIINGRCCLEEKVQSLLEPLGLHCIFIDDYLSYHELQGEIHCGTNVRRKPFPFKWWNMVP
Protein-arginine deiminase type-2 (Homo sapiens), sequence (Q9Y2J8 whole entry, looked up): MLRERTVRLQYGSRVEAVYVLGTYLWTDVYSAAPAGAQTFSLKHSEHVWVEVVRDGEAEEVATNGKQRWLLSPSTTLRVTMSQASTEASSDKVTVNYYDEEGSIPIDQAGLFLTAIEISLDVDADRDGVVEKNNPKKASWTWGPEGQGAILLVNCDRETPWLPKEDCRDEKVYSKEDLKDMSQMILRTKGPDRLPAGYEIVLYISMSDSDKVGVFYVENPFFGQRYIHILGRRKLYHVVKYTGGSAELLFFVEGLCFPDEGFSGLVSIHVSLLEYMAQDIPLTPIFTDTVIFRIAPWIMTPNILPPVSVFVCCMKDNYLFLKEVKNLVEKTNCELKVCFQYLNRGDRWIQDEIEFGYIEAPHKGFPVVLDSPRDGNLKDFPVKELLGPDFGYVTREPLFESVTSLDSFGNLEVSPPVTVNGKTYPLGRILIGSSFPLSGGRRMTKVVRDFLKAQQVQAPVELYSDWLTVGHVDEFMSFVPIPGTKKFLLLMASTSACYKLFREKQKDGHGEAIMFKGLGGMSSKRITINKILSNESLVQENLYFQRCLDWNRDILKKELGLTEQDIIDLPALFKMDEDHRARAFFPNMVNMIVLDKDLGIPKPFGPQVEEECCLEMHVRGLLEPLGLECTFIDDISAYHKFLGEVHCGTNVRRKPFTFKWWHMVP
Protein-arginine deiminase type-3 (Homo sapiens), sequence (Q9ULW8 whole entry, looked up): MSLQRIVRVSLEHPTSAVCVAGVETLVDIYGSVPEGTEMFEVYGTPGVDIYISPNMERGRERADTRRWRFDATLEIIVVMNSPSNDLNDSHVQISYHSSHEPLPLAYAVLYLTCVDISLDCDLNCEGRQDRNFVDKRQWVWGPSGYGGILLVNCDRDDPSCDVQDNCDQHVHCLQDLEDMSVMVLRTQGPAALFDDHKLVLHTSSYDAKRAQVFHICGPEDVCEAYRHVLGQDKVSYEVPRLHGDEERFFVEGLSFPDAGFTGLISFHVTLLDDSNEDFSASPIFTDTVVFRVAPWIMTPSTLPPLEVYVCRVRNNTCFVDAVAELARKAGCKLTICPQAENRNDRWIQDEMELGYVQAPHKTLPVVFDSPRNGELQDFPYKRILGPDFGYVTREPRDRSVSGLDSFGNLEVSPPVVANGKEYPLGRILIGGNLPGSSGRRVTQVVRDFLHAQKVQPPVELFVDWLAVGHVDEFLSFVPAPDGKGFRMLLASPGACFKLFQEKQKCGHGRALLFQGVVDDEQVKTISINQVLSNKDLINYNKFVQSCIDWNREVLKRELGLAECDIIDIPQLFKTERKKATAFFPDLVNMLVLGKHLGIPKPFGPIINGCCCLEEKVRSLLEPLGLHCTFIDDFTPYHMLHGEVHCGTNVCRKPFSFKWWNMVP
Protein-arginine deiminase type-4 (Homo sapiens), sequence (Q9UM07 whole entry, looked up): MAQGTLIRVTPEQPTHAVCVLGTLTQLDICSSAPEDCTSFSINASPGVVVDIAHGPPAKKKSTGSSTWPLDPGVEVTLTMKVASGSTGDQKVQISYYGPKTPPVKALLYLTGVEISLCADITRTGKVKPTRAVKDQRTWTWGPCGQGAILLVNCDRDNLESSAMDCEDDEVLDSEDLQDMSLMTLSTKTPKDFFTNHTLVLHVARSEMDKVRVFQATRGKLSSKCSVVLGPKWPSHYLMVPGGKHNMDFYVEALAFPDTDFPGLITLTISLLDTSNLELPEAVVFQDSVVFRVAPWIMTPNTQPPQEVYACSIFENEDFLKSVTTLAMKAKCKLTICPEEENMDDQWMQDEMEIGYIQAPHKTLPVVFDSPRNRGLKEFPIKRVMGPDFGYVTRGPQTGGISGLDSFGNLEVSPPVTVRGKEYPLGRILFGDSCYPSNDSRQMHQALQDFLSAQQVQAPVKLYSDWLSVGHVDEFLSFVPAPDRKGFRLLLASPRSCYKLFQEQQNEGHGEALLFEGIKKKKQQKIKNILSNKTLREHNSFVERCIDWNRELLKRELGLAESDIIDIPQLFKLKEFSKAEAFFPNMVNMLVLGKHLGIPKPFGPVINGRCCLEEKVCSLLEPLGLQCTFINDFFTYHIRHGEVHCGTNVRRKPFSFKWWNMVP

COC1=C(Br)C(=O)c2ncccc2C1=O
inactive: all assays above
